Test results as given in ChEMBL document CHEMBL1909504, “New series of isoniazid hydrazones linked with electron-withdrawing substituents” (Eur J Med Chem, 2011).
≈ marks a conversion by molar mass, not a printed value.

Key:
[1] = test system: Mycobacterium avium; test: Antimycobacterial activity against Mycobacterium avium CNTC My 330/88 after 14 days; format: functional; details: CNTC My 330/88, 336 h
Outline: (§1)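 Sula semi-synthetic medium at 37 °C. Compounds were dissolved in DMSO (max. 5% DMSO in water) and added to the medium at 1000, 500, 250, 125, 62, 31, 16, 8, 4, 2 and 1 μmol L⁻¹. MIC was read after 7, 14 and 21 days of incubation at 37 °C. Strains came from the Czech National Collection of Type Cultures.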

[2] = test system: Mycobacterium kansasii; test: Antimycobacterial activity against Mycobacterium kansasii 6509/96 isolate after 7 days; format: functional; details: 6509/96, 168 h
Outline: (§2)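 MIC in Sula semi-synthetic medium at 37 °C. M. kansasii 6509/96 is a clinical isolate; M. kansasii CNTC My 235/80 comes from the Czech national collection. Compounds were dissolved in DMSO (max. 5% DMSO in water) and tested at 1000, 500, 250, 125, 62, 31, 16, 8, 4, 2 and 1 μmol L⁻¹. MIC was read after 7, 14 and 21 days.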

[3] = test system: Mycobacterium tuberculosis; test: Antimycobacterial activity against Mycobacterium tuberculosis CNTC My 331/88 ATCC 27294 after 14 days; format: functional; details: CNTC My 331/88 ATCC 27294, 336 h; outline: as §1
[4] = test system: Mycobacterium tuberculosis; test: Antimycobacterial activity against Mycobacterium tuberculosis CNTC My 331/88 ATCC 27294 after 21 days; format: functional; details: CNTC My 331/88 ATCC 27294, 504 h; outline: as §1
[5] = test system: Mycobacterium kansasii; test: Antimycobacterial activity against Mycobacterium kansasii 6509/96 isolate after 21 days; format: functional; details: 6509/96, 504 h; outline: as §2
[6] = test system: Mycobacterium kansasii; test: Antimycobacterial activity against Mycobacterium kansasii CNTC My 335/80 after 14 days; format: functional; details: 336 h; outline: as §2
[7] = test system: Mycobacterium kansasii; test: Antimycobacterial activity against Mycobacterium kansasii CNTC My 335/80 after 7 days; format: functional; details: 168 h; outline: as §2
[8] = test system: Mycobacterium kansasii; test: Antimycobacterial activity against Mycobacterium kansasii 6509/96 isolate after 14 days; format: functional; details: 6509/96, 336 h; outline: as §2
[9] = test system: Mycobacterium avium; test: Antimycobacterial activity against Mycobacterium avium CNTC My 330/88 after 21 days; format: functional; details: CNTC My 330/88, 504 h; outline: as §1
[10] = test system: Mycobacterium kansasii; test: Antimycobacterial activity against Mycobacterium kansasii CNTC My 335/80 after 21 days; format: functional; details: 504 h; outline: as §2
[11] = test system: PBMC; test: Cytotoxicity against human PBMC by MTT assay; format: cell-based
Outline: (§3)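 MTT viability assay in RPMI-1640 without phenol red with 10% FCS and 2 mM L-glutamine, at 37 °C and 5% CO₂. HepG2 seeded at 5×10³ cells/well; fresh human PBMC at 2.0×10⁵ cells/well. After 24 h, cells were exposed overnight in serum-free medium, then given MTT (2 mg mL⁻¹) for 4 h. Formazan dissolved in DMSO, OD540 minus OD620, compared with untreated controls. IC50 taken from dose-response curves; two independent experiments, 4–8 parallels.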

[12] = Selectivity index, ratio of IC50 for human HepG2 cells to MIC for Mycobacterium tuberculosis CNTC My 331/88 ATCC 27294; format: functional
Outline: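 HepG2 human hepatoma cells in RPMI-1640 without phenol red with 10% FCS, 2 mM L-glutamine and gentamycin, at 37 °C and 5% CO₂. Seeded at 5×10³ cells/well and grown 24 h, then treated overnight in serum-free medium. Read-out was MTT (4 h), formazan dissolved in DMSO, OD540 minus OD620. IC50 was taken from dose-response curves, two experiments with 4–8 parallels. MIC was measured in Sula medium.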

[13] = test system: HepG2; test: Cytotoxicity against human HepG2 cells by MTT assay; format: cell-based; outline: as §3

## O=C(N/N=C/Nc1ccc(F)c(Cl)c1)c1ccncc1
[1]
  MIC: 250 µM (≈ 73.2 µg/mL)
[2]
  MIC: 16 µM (≈ 4.68 µg/mL)
[3]
  MIC: 1 µM (≈ 0.293 µg/mL)
[4]
  MIC: 2 µM (≈ 0.585 µg/mL)
[5]
  MIC: 32 µM (≈ 9.37 µg/mL)
[6]
  MIC: 1000 µM (≈ 293 µg/mL)
[7]
  MIC: 250 µM (≈ 73.2 µg/mL)
[8]
  MIC: 16 µM (≈ 4.68 µg/mL)
[9]
  MIC: 500 µM (≈ 146 µg/mL)
[10]
  MIC: > 1000 µM

## O=C(N/N=C/Nc1cccc(Cl)c1)c1ccncc1
[1]
  MIC: 500 µM (≈ 137 µg/mL)
[2]
  MIC: 16 µM (≈ 4.4 µg/mL)
[3]
  MIC: 1 µM (≈ 0.275 µg/mL)
[4]
  MIC: 1 µM (≈ 0.275 µg/mL)
[5]
  MIC: 16 µM (≈ 4.4 µg/mL)
[6]
  MIC: 500 µM (≈ 137 µg/mL)
[7]
  MIC: 125 µM (≈ 34.3 µg/mL)
[8]
  MIC: 16 µM (≈ 4.4 µg/mL)
[9]
  MIC: 1000 µM (≈ 275 µg/mL)
[10]
  MIC: 500 µM (≈ 137 µg/mL)

## O=C(N/N=C/Nc1ccc(Br)cc1)c1ccncc1
[1]
  MIC: 500 µM (≈ 160 µg/mL)
[2]
  MIC: 32 µM (≈ 10.2 µg/mL)
[3]
  MIC: 2 µM (≈ 0.638 µg/mL)
[4]
  MIC: 4 µM (≈ 1.28 µg/mL)
[5]
  MIC: 32 µM (≈ 10.2 µg/mL)
[6]
  MIC: 250 µM (≈ 79.8 µg/mL)
[7]
  MIC: 125 µM (≈ 39.9 µg/mL)
[8]
  MIC: 32 µM (≈ 10.2 µg/mL)
[9]
  MIC: 500 µM (≈ 160 µg/mL)
[10]
  MIC: 500 µM (≈ 160 µg/mL)

## COc1cccc(N/C=N/NC(=O)c2ccncc2)c1
[1]
  MIC: 500 µM (≈ 135 µg/mL)
[2]
  MIC: 16 µM (≈ 4.32 µg/mL)
[3]
  MIC: 2 µM (≈ 0.541 µg/mL)
[4]
  MIC: 2 µM (≈ 0.541 µg/mL)
[5]
  MIC: 16 µM (≈ 4.32 µg/mL)
[6]
  MIC: 500 µM (≈ 135 µg/mL)
[7]
  MIC: 250 µM (≈ 67.6 µg/mL)
[8]
  MIC: 16 µM (≈ 4.32 µg/mL)
[9]
  MIC: 500 µM (≈ 135 µg/mL)
[10]
  MIC: 1000 µM (≈ 270 µg/mL)

## O=C(N/N=C/Nc1ccc(C(F)(F)F)cc1)c1ccncc1
[1]
  MIC: 500 µM (≈ 154 µg/mL)
[2]
  MIC: 32 µM (≈ 9.86 µg/mL)
[3]
  MIC: 2 µM (≈ 0.617 µg/mL)
[4]
  MIC: 2 µM (≈ 0.617 µg/mL)
[5]
  MIC: 32 µM (≈ 9.86 µg/mL)
[6]
  MIC: 500 µM (≈ 154 µg/mL)
[7]
  MIC: 250 µM (≈ 77.1 µg/mL)
[8]
  MIC: 32 µM (≈ 9.86 µg/mL)
[9]
  MIC: 1000 µM (≈ 308 µg/mL)
[10]
  MIC: 1000 µM (≈ 308 µg/mL)

## COc1ccc(N/C=N/NC(=O)c2ccncc2)cc1
[1]
  MIC: 500 µM (≈ 135 µg/mL)
[2]
  MIC: 16 µM (≈ 4.32 µg/mL)
[3]
  MIC: 2 µM (≈ 0.541 µg/mL)
[4]
  MIC: 4 µM (≈ 1.08 µg/mL)
[5]
  MIC: 32 µM (≈ 8.65 µg/mL)
[6]
  MIC: 500 µM (≈ 135 µg/mL)
[7]
  MIC: 250 µM (≈ 67.6 µg/mL)
[8]
  MIC: 16 µM (≈ 4.32 µg/mL)
[9]
  MIC: 500 µM (≈ 135 µg/mL)
[10]
  MIC: 1000 µM (≈ 270 µg/mL)

## O=C(N/N=C/Nc1ccc(Cl)cc1O)c1ccncc1
[1]
  MIC: 250 µM (≈ 72.7 µg/mL)
[2]
  MIC: 16 µM (≈ 4.65 µg/mL)
[3]
  MIC: 2 µM (≈ 0.581 µg/mL)
[4]
  MIC: 4 µM (≈ 1.16 µg/mL)
[5]
  MIC: 32 µM (≈ 9.3 µg/mL)
[6]
  MIC: 500 µM (≈ 145 µg/mL)
[7]
  MIC: 250 µM (≈ 72.7 µg/mL)
[8]
  MIC: 16 µM (≈ 4.65 µg/mL)
[9]
  MIC: 500 µM (≈ 145 µg/mL)
[10]
  MIC: 500 µM (≈ 145 µg/mL)

## O=C(N/N=C/Nc1cc(Cl)ccc1O)c1ccncc1
[11]
  IC50: 75 µM
[1]
  MIC: 500 µM (≈ 145 µg/mL)
[2]
  MIC: 8 µM (≈ 2.33 µg/mL)
[3]
  MIC: 2 µM (≈ 0.581 µg/mL)
[4]
  MIC: 2 µM (≈ 0.581 µg/mL)
[5]
  MIC: 32 µM (≈ 9.3 µg/mL)
[6]
  MIC: 250 µM (≈ 72.7 µg/mL)
[7]
  MIC: 125 µM (≈ 36.3 µg/mL)
[8]
  MIC: 16 µM (≈ 4.65 µg/mL)
[9]
  MIC: 500 µM (≈ 145 µg/mL)
[12]
  Ratio: 10.9
[13]
  IC50: 21.8 µM
[10]
  MIC: 250 µM (≈ 72.7 µg/mL)

## NNC(=O)c1ccncc1 [ISONIAZID]
[1]
  MIC: > 250 µM
[2]
  MIC: 2 µM (≈ 0.274 µg/mL)
[3]
  MIC: 1 µM (≈ 0.137 µg/mL)
[4]
  MIC: 1 µM (≈ 0.137 µg/mL)
[5]
  MIC: 4 µM (≈ 0.549 µg/mL)
[6]
  MIC: > 250 µM
[7]
  MIC: > 250 µM
[8]
  MIC: 4 µM (≈ 0.549 µg/mL)
[9]
  MIC: > 250 µM
[13]
  IC50: > 1000 µM
[10]
  MIC: > 250 µM

## O=C(N/N=C/Nc1ccc(Cl)cc1)c1ccncc1
[1]
  MIC: 500 µM (≈ 137 µg/mL)
[2]
  MIC: 16 µM (≈ 4.4 µg/mL)
[3]
  MIC: 1 µM (≈ 0.275 µg/mL)
[4]
  MIC: 1 µM (≈ 0.275 µg/mL)
[5]
  MIC: 32 µM (≈ 8.79 µg/mL)
[6]
  MIC: 250 µM (≈ 68.7 µg/mL)
[7]
  MIC: 125 µM (≈ 34.3 µg/mL)
[8]
  MIC: 32 µM (≈ 8.79 µg/mL)
[9]
  MIC: 1000 µM (≈ 275 µg/mL)
[10]
  MIC: 1000 µM (≈ 275 µg/mL)
